{"source": "paper PMC7115577", "about": "(Peptides, 2005)", "type_in_all_cases": "cell-based", "key": {"[1]": {"tested_on": "human polymorphonuclear leukocytes (PMN)", "assay": "Chemotaxis assay"}, "[2]": {"tested_on": "isolated guinea pig ileum (GPI)", "assay": "Potentiation of the BK-induced contraction of GPI", "conditions": "analogue alone, cumulative GPI contraction curves", "how_it_was_run": "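Guinea pig ileum strips (1.5 cm) suspended in Tyrode solution at 37 °C; isotonic contractions recorded under 500 mg resting tension. Concentration–response curves were built for the agonist, and pD2 was derived from them.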"}, "[3]": {"tested_on": "guinea pig ileum", "conditions": "calyculin 100 nM, BK 20 nM, BPP9α 20 nM", "how_it_was_run": "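Ileum segments (1.5 cm) in Tyrode at 37 °C, isotonic recording under 500 mg resting tension. The phosphatase inhibitor was added either at the peak of the BK contraction, before the potentiating peptide, or 1 min before the combined BK/peptide challenge, with washes between. Traces are from four to six separate experiments.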"}}, "data": [{"molecule": "CC(C)C[C@H](NP(=O)(O)O[C@@H]1O[C@@H](C)[C@H](O)[C@@H](O)[C@H]1O)C(=O)N[C@@H](Cc1c[nH]c2ccccc12)C(=O)O", "note": "[phosphoramidon]", "values": [{"measurement": "migration index (MI) of BK in the presence of inhibitor", "setting": "[1]; BK 10^−8 M, phosphoramidon 10^−7 M, 5 min preincubation", "value": "1.19 ± 0.03"}]}, {"molecule": "C[C@H](N[C@@H](CCc1ccccc1)C(=O)O)C(=O)N1[C@H](C(=O)O)C[C@@H]2CCC[C@@H]21", "note": "[ramiprilat]", "values": [{"measurement": "effect on migratory activity of the nonpeptide agonist FR190997", "setting": "[1]", "value": "could not be accelerated"}, {"measurement": "migration index (MI) of BK in the presence of inhibitor", "setting": "[1]; BK 10^−7 M, ramiprilat 10 nM", "value": "1.69 ± 0.26"}]}, {"molecule": "DArg-Arg-Pro-Hyp-Gly-Thi-Ser-Pro-ɛAbu(ßPh)-Arg", "values": [{"measurement": "pD2-value of enzymatically more stable BK analogue", "setting": "[2]", "value": "6.65 ± 0.14"}]}, {"molecule": "calyculin", "values": [{"measurement": "influence on the potentiation of the BK-induced contraction", "setting": "[3]", "value": "no influence"}]}]}
